A short description of experiment [1]: OD615 S. cerevisiae growth inhibition, permissive medium, pilot counter-assay, permissive growth control for S. cerevisiae lifespan shortening project (AID 705;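 active = growth inhibition above 25% in both replicates, a cutoff set 3 SD above the mean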). The note with it: OD615, 24 h, at 10 µM, active compounds read high. The procedure, abridged: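 System: Engineered DeaD yeast | Buffer or medium: SC raffinose/galactose permissive medium | Doses: 10 µM single dose, 0.25% DMSO | Times: 24 h exposure, 30 °C | Measured by: OD615 turbidity read | Read-out: Yeast growth inhibition indicated by reduced 24 h OD615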

Experiment [2] can be described thus: Restrictive medium S. cerevisiae growth inhibition, OD615, pilot screen of yeast lifespan reduction project, restrictive growth control (AID 706;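 active = growth inhibition above a set limit, 3 SD over mean compound inhibition, in both replicates, cut at about 43% in these data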;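 also: modified DeaD lifespan yeast strain shifted to restrictive glucose medium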). The note with it: OD615, 48 h, at 10 µM, active compounds read high. Summed up:
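Assay system: engineered S. cerevisiae DeaD strain; Buffer or medium: CSMM-D glucose medium; Dosing: 10 µM compound, 0.25% DMSO; Times: cell pre-growth 4 h, compound exposure 48 h, 30 °C; Detection: absorbance (optical density) measured at 615 nm.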

A short description of experiment [3]: viability gain of MRP-1-high H69AR cells under doxorubicin, pilot screen, MRP-1 activator project, CellTiter-Glo, duplicate (AID 807;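 active = viability increase at or above a cutoff of the median across tested compounds plus 3 SD, cut at about 8.5% in these data, passing the limit was not always enough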;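 also: compound pretreatment 18-22 h then 72 h combined with doxorubicin; 0% = doxorubicin alone and 100% = vehicle without doxorubicin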). The note with it: H69AR viability with doxorubicin, CellTiter-Glo luminescence; at 10 µM; active compounds read high.
Experiment [4] is described as follows: growth suppression of beta-catenin knockout HCT116, pilot screen, human colon tumor cells (AID 823;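 active = cell viability at or below a set limit in both duplicate runs, the limit being the all-compound median minus 4 SD, cut at about 23% in these data, passing the limit was not always enough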;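 also: 0% = wells killed by 20 µM Hyamine and 100% = untreated DMSO cell wells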). To be noted: CellTiter-Glo, 60 h, at 10 µM, active compounds read low.
Experiment [5] in a line: growth suppression of PTEN-deleted HCT116, pilot screen, cell-based, HCT116 clonal line, CellTiter-Glo (AID 824;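 active = viability at or below 27.92% in each of two runs, the all-compound median minus 4 SD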;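 also: 0% = 20 µM Hyamine control and 100% = vehicle cell control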). To be noted: 60 h, at 10 µM, active compounds read low.
The nature of experiment [6]: inhibitors of the yeast RAM network, pilot screen, dse1pr::URA3 reporter, 5-FOA selection (AID 869).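 Also: 0% = DMSO wells with no growth and 100% = 10 µM 1-NA-PP1 with full growth; RAM network block rescues cells from 5-FOA so hits raise OD615 growth.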 To be noted: S. cerevisiae dse1pr::URA3 5-FOA growth, OD615, 2 d; at 10 µM; active compounds read high; strain carries analog-sensitive mutant Cbk1 kinase.
A short description of experiment [7]: RAM signaling pathway blockade in yeast – S. cerevisiae, Pdr1DBD-CYC8 efflux-inhibited sensitized strain, primary screen (AID 1298;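 active = RAM network inhibition above 8.4% in each of two replicates, 3 SD over the compound average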;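 also: 0% = DMSO untreated cells without growth and 100% = 10 µM 1-NA-PP1 full growth; higher means more yeast growth rescued from 5-FOA killing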). To be noted: S. cerevisiae cbk1-as DSE1-URA3 strain, 5-FOA growth OD615, 2 d; at 50 µM; active compounds read high.

Values without a mark were called inactive. Records with an inconclusive call do not appear. Active and inactive are the calls of the source.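 The calls were made as follows, unless noted: active = inhibition over a set limit, the all-compound mean plus 3 SD, in both replicate runs; inconclusive = over that limit in just one replicate run; inactive = at or under that limit in both runs.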

For `CC(C)=C1C2C=CC1C(C(=O)Nc1cc(C)ccc1C)C2C(=O)O` (stereo unspecified), the growth inhibition is -14.6% in experiment [1] and -12.2% in experiment [2]. Further, in experiment [3], the viability increase is -4.28%. For the same compound, the figures for the viability in experiment [4] and in experiment [5] were 87.4% and 85.8%, respectively. In experiment [6], the inhibition is 1.78%. The RAM network inhibition in experiment [7] is 6.92%.
With `COc1ccccc1NC(=O)Cn1cnc2c(oc3ccccc32)c1=O`, the growth inhibition was -11.8% in experiment [1] and -11.6% in experiment [2]. The viability increase in experiment [3] is -1.93%. Also, the viability in experiment [4] was 107%; in experiment [5] it was 100%. In addition, the inhibition in experiment [6] is 1.6%. Moreover, the RAM network inhibition in experiment [7] is -1.27%.
`CC1CSc2nnc(CCc3ccccc3)n21` (stereo unspecified): the growth inhibition in experiment [1] is 2.06%; in experiment [2], -7.96%. Also, in experiment [3], the viability increase is -2.61%. Besides, the viability in experiment [4] is 107%; in experiment [5], 89.2%. Moreover, the inhibition in experiment [6] is 0.37%. Besides, the RAM network inhibition in experiment [7] was -0.11%.
Consider `CCOC(=O)N1CCC(NC(=O)c2cc3c(C)nc4ccccc4c3o2)CC1`, for which the growth inhibition is -14.7% in experiment [1] and -11.2% in experiment [2]. Moreover, in experiment [3], the viability increase is -3.16%. The figures for the viability in experiment [4] and in experiment [5] were 92.6% and 91.5%, respectively. Further, the inhibition in experiment [6] is 0.54%. Besides, the RAM network inhibition in experiment [7] was 3.54%.
Turning to `O/N=C(/Cc1ccccn1)c1ccccc1`, the growth inhibition in experiment [1] is -1.64%; in experiment [2] it was 7.06%. Also, the viability increase in experiment [3] is -1.19%. Moreover, the viability in experiment [4] and in experiment [5] was 101% in each case. Besides, the inhibition in experiment [6] was 1.97%. Moreover, in experiment [7], the RAM network inhibition is 0.22%.
For `Cc1ccc(CNC(=O)CCCNS(=O)(=O)c2cccc3nonc23)cc1`, the results for the growth inhibition in experiment [1] and in experiment [2] were -4.66% and 0.525%, respectively. In experiment [3], the viability increase is -1.25%. The viability in experiment [4] and in experiment [5] was 101% in each case. In experiment [6], the inhibition is -0.185%. Besides, the RAM network inhibition in experiment [7] is 3%.
As for `CCOc1ccc(Cn2nnc(C(=O)NCCc3ccccc3)c2N)cc1`, the growth inhibition in experiment [1] was 1.4%; in experiment [2], 2.79%. Further, the viability increase in experiment [3] was 10.7% (active). Also, the figures for the viability in experiment [4] and in experiment [5] were 96.9% and 89.9%, respectively. In addition, the inhibition in experiment [6] is 2.5%. The RAM network inhibition in experiment [7] was 4.53%.
Regarding `CCOc1cc(C2CC(=O)NC(SCC)=C2C#N)ccc1O` (stereo unspecified), the growth inhibition was -16.8% in experiment [1] and -5.38% in experiment [2]. Besides, the viability increase in experiment [3] was -1.97%. The viability was 107% in experiment [4] and 92.6% in experiment [5]. For the same compound, the inhibition in experiment [6] was 1.97%. Further, the RAM network inhibition in experiment [7] is 0.15%.
In the case of `O=C(CSc1oc(-c2ccco2)nc1S(=O)(=O)c1ccc(Cl)cc1)NCC1CCCO1` (stereo unspecified), the results for the growth inhibition in experiment [1] and in experiment [2] were 1.39% and 2.77%, respectively. Also, the viability increase in experiment [3] was -1.13%. In addition, the viability in experiment [4] is 96.9%; in experiment [5] it was 95.1%. Moreover, the inhibition in experiment [6] was -0.09%. For the same compound, the RAM network inhibition in experiment [7] was 1.57%.
With `CC(=O)Nc1nonc1-c1nc2ccccc2n1N(C(C)=O)C(C)=O`, the growth inhibition is 3.74% in experiment [1] and 8.55% in experiment [2]. Moreover, the viability increase in experiment [3] was -2.77%. Moreover, the viability in experiment [4] was 93.2%; in experiment [5], 93.5%. Besides, the inhibition in experiment [6] is 2.67%. Also, in experiment [7], the RAM network inhibition is 3.63%.
In the case of `O=C(c1c(Cl)nc2sccn12)N1CCN(c2cccc(Cl)c2)CC1`, the growth inhibition is 0.85% in experiment [1] and 18.6% in experiment [2]. The viability increase in experiment [3] was -4.96%. The viability in experiment [4] is 13.8% (active); in experiment [5], 17.8% (active). The inhibition in experiment [6] is 0.91%. In addition, in experiment [7], the RAM network inhibition is 5.21%.
As for `Cc1nnc(Sc2nc3c(c(=O)[nH]c(=O)n3C)n2CCc2ccccc2)s1`, the growth inhibition in experiment [1] is -17.6%; in experiment [2], -13.6%. For the same compound, in experiment [3], the viability increase was -0.89%. The viability in experiment [4] was 102%; in experiment [5] it was 100%. For the same compound, the inhibition in experiment [6] was 0.16%. Also, the RAM network inhibition in experiment [7] was 8.3%.
As for `Cc1cccc(N(C)S(=O)(=O)c2cccc3nsnc23)c1`, the growth inhibition is -12% in experiment [1] and -17.9% in experiment [2]. Further, in experiment [3], the viability increase is -4.32%. Besides, the viability is 92.5% in experiment [4] and 89% in experiment [5]. For the same compound, in experiment [6], the inhibition was 0.325%. Besides, the RAM network inhibition in experiment [7] was 4.78%.
On to `CC1=CS/C(=C(/C#N)C(=O)N2CCCCC2)N1c1ccccc1`, for which the growth inhibition was -0.66% in experiment [1] and -8.34% in experiment [2]. Moreover, in experiment [3], the viability increase is -1.48%. Further, the viability in experiment [4] was 97.3%; in experiment [5], 95.8%. Also, the inhibition in experiment [6] is 0.425%. In addition, the RAM network inhibition in experiment [7] was 2.37%.
As to `O=C(Nc1ccc(S(=O)(=O)N2CCOCC2)cc1)c1ccc(Cl)cc1`, the growth inhibition in experiment [1] is -7.83%; in experiment [2], -8.68%. Further, the viability increase in experiment [3] is -1.99%. For the same compound, the values for the viability in experiment [4] and in experiment [5] were 61.1% and 80.2%, respectively. Also, the inhibition in experiment [6] is 2.31%. In experiment [7], the RAM network inhibition is 3.83%.
As for `Cn1c(=O)oc2cc(S(=O)(=O)N3CCCC(C(=O)N4CC=C(c5ccccc5)CC4)C3)ccc21` (stereo unspecified), the values for the growth inhibition in experiment [1] and in experiment [2] were -10.7% and 8.07%, respectively. Besides, the viability increase in experiment [3] is -1.04%. For the same compound, the results for the viability in experiment [4] and in experiment [5] were 80.9% and 82.1%, respectively. The inhibition in experiment [6] was 1.17%. For the same compound, the RAM network inhibition in experiment [7] is 4.97%.
As to `COc1ccc(C(=O)c2c[nH]c3ccccc23)cc1`, the growth inhibition is -4.92% in experiment [1] and 2.61% in experiment [2]. Moreover, in experiment [3], the viability increase is -1.32%. Further, the viability in experiment [4] was 101%; in experiment [5] it was 96.4%. Further, the inhibition in experiment [6] was 0.695%. The RAM network inhibition in experiment [7] was -1.45%.
Regarding `CCOC(=O)c1cnc2ccc(C(=O)OC)cc2c1NCCN1CCOCC1`, the results for the growth inhibition in experiment [1] and in experiment [2] were -6.57% and -2.95%, respectively. Besides, in experiment [3], the viability increase was -4.73%. Further, the viability was 86.6% in experiment [4] and 92.1% in experiment [5]. Further, the inhibition in experiment [6] was 2.41%. In addition, the RAM network inhibition in experiment [7] is 2.6%.

For the origin of these results see PubChem BioAssay.
